Source: PubChem BioAssay (several laboratories)
Sampled rows, rich in hits. Any-hit rate of the full collection: about 4%.
Cl transport mod: KCC2 (human) Cl- transport modulation; Q9H2X9; KCC2 cells, thallium flux FluoZin-2 fluorescence; B-score of Tl+ flux slope (higher = more flux/activation; lower = inhibition) at 10 µM; 2.2% of 190,000 active; AID 1456;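 active means thallium flux slope and its plate-corrected score both differing from the plate sample mean at a set confidence after two filtering rounds, in either direction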;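 further: slope of fluorescence scaled to starting intensity during 10 to 20 s after thallium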
Pf gamet viab: kills late stage P. falciparum gametocytes | P. falciparum stage V gametocytes, ATP luminescence, 24 h | inhibition, % at 10.9 µM | 0.065% of 150,000 active;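 active means inhibition above the mean plus 3 SD of compounds within the control limits, set per campaign, cut at about 38% in these data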
MT stabilize HCS: microtubule stabilization, imaging screen; HeLa tubulin immunostaining HCS, 24 h; share of cells brighter than vehicle mean+2SD; % tubulin-high responders, % at 10 µM; 0.83% of 200,000 active;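 active means plate Z-score above 3 for both tubulin-high and condensed-nucleus cell shares, with cell loss under 80%, at 10 µM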;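 further: anti alpha tubulin signal scored within the nucleus-defined area of each cell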
WT yeast gro inh: growth inhibition of WT yeast, mitochondrial fusion screen. 2.1% of 190,000 active. mitochondrial fusion phenotypic screen, WT strain. AID 1362. inhibition, % at 10 µM; in the data active means inhibition above about 58%; tested in S. cerevisiae
bCat nuc transl: modulators of beta-catenin nuclear translocation; HeLa beta-catenin nuclear translocation, immunofluorescence imaging; nuclear translocation activity, % at 5 µM; 0.3% of 190,000 active;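 active means nuclear translocation activity above 50% at 5 µM, with a well cell count of 50 or more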;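 further: per-cell ratio of nuclear to cytoplasmic median beta-catenin stain intensity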
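Test system: human HeLa cell line; Doses: 5 µM primary, 0.02–20 µM confirmation; Incubation: 24 h compound exposure, 37°C; Detection: beta-catenin immunofluorescence imaging with DAPI; Read-out: beta-catenin nuclear/cytoplasmic ratio, % activation.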
Numbers stand for hits; 0 = inactive; - = not tested or not shown.

SMILES	Cl transport mod	Pf gamet viab	MT stabilize HCS	WT yeast gro inh	bCat nuc transl
CCSc1ccccc1C(=O)N=C1NC(=O)CC2C(=O)NCCN12 (stereo unspecified)	0	0	0	0	0
CCCCCCCSc1nnc(-c2ccccc2N)c(=O)[nH]1	0	0	0	79	0
CCc1ccc(C2=NN(CCC(=O)NC(C)CCc3ccccc3)C(=O)CC2)cc1 (stereo unspecified)	0	0	0	0	0
CCCCOc1ccc(-c2nnn(CC(=O)NCc3ccco3)n2)cc1	0	-	39.3	0	0
O=C(/C=C/c1ccc(Cl)cc1Cl)N(Cc1ccccc1)C1CCS(=O)(=O)C1 (stereo unspecified)	0	0	0	0	0
CC(C(=O)NC1CCCC1)N1CCN(Cc2ccccc2)CC1 (stereo unspecified)	0	0	0	0	0
COc1ccc(NCC(=O)Nc2ccc(C#N)cc2)cc1Cl	0	0	0	0	-
COCCCN(C(C)=O)c1nc(-c2ccc(OC)cc2)cs1	-	0	22.7	0	0
CCCCSc1cnn(-c2ccccc2)c(=O)c1SCCCC	0	0	0	64.3	0
Cc1ccc(-c2cc(C(F)F)n3ncc(C(=O)N4CCN5CCCC5C4)c3n2)cc1 (stereo unspecified)	0	-	0	65.7	-
CC[n+]1ccccc1/C=C/c1ccc(N(C)C)cc1	0	0	0	0	0
COc1ccccc1N1CCN(c2ccc([N+](=O)[O-])cc2Cl)CC1	0	0	20.6	0	0
O=C(CCN1CCN(c2ccccc2)CC1)N/N=C/c1ccccc1O	0	0	0	0	0
CCOC(=O)CNC(=O)c1ccc(SCC)cc1	-	0	-	-	0
O/C(=C\c1nc2ccccc2nc1/C=C(\O)c1ccccc1)c1ccccc1	0	-	0	74	0
Cc1ccc(-c2cc3ccccc3nc2N2CCOCC2)cc1	0	0	0	59	0
CCOCCn1c(=O)c2c(nc3n2CCN3c2ccc(CC)cc2)n(C)c1=O	-	0	-	-	-
COc1cc2c(cc1NC(=O)COc1ccccc1OC)oc1ccccc12	-	0	0	0	0
CC1=NOC(=O)/C1=C\c1ccc(-c2cc(Cl)ccc2Cl)o1	0	0	0	0	-
C#CC[N+](C)(C)CCCCCCCCCC	0	-	0	0	0
CCN(CC)CCCN(C(=O)c1ccc(OC)cc1)c1nc(-c2ccc(OC)cc2)cs1	-	0	-	-	-
CCOc1cc2c(cc1/C=C1/NC(=O)N(CC(=O)OC)C1=O)OCO2	0	-	0	0	0
CCOc1ccc(/C=C2\C(=O)c3ccccc3OC2c2ccccc2)cc1 (stereo unspecified)	0	-	36	0	-
CCc1cc(-c2n[nH]c(CCC(=O)O)c2-c2nc3ccccc3n2C)c(O)cc1O	0	0	0	0	0
COc1ccc(-c2nn(-c3ccccc3)cc2CO)cc1	-	0	0	0	0
SMILES	Cl transport mod	Pf gamet viab	MT stabilize HCS	WT yeast gro inh	bCat nuc transl
O=C(NCc1cccc2ccsc12)c1cccs1	-	0	-	-	-
C=CCN=c1scc(-c2ccccc2)n1/N=C/c1ccccn1	-4.1	-	0	75	0
O=C(c1cc(-c2ccccc2)nc2ccccc12)N1CCc2ccccc2C1	0	0	0	71.1	0
CNC(=S)/N=C/NOCc1ccc(Cl)cc1Cl	0	0	0	62	0
COC(=O)c1ccc(-c2nc3ccc(C)cc3o2)cc1	-	0	52	0	0
Fc1ccc(Sc2ccccc2CNC2=NCCN2)cc1	-	0	0	79.5	0
CC(C)(C)C(=O)OCc1nc(-c2ccc(C(F)(F)F)cc2)cs1	0	0	-	-	0
COc1cc(CNn2c(C)n[nH]c2=S)cc(Cl)c1OCc1ccccc1	0	-	0	0	0
O=C(NNC(=O)c1cccnc1SCc1cccc([N+](=O)[O-])c1)c1ccc(F)cc1	0	0	0	0	0
O=c1[nH]c(=O)n(Cc2ccco2)c2c1C(C(F)(F)F)(C(F)(F)F)N=C(Cc1ccccc1)N2	0	0	0	62.3	0
COc1ccc(C2SCCN2C(=S)Nc2cccc(Cl)c2)cc1 (stereo unspecified)	0	0	0	0	0
COc1ccc(OC)c(S(=O)(=O)Nc2ccc(O)c3ccccc23)c1	0	-	0	61.9	0
O=C(c1ccc(Cl)cc1)c1c[nH]c(C(=O)C(Cl)(Cl)Cl)c1	0	-	0	82.5	0
Cc1ccc(N(C(=O)Nc2ccccc2)C2=NCC(C)S2)cc1 (stereo unspecified)	0	0	0	0	0
S=C(N/N=C/c1ccc(Cl)cc1)N1CCOCC1	40.6	0	0	0	0
CCCC(c1nnnn1CC1CCCO1)N1CCN(c2cc(Cl)ccc2C)CC1 (stereo unspecified)	-	0	0	65.3	0
Cc1cc(=O)[nH]c(NCc2ccc(Cl)cc2)n1	-	0	-	-	-
COc1ccc(-c2nc(NC(=O)C3CC(=O)N(c4ccc5c(c4)OCCO5)C3)sc2C)cc1 (stereo unspecified)	0	0	11	0	-
COc1ccccc1CNC(=S)NCCc1ccccc1	0	0	0	69	0
CC(C)c1nc(CN(C)C(=O)N[C@H](C(=O)N[C@@H](Cc2ccccc2)C[C@H](O)[C@H](Cc2ccccc2)NC(=O)OCc2cncs2)C(C)C)cs1	0	-	-	0	0
COc1ccccc1/C=C1\SC(=S)N(CCC(=O)NC2=NCCS2)C1=O	0	0	0	0	0
O=C(c1ccc(F)cc1)C1CCN(CCn2c(=S)[nH]c3ccccc3c2=O)CC1	7	-	-	0	0
CC12COC3(C(=O)Nc4ccc5ccccc5c4)CC1CCC32C (stereo unspecified)	0	0	0	77	0
CCC(C)Nc1nc(C)nc2c1oc1ccccc12 (stereo unspecified)	0	0	-	-	0
COC(=O)c1sc(N)c(C(=O)OC)c1COC(=O)c1c(C)noc1C	0	0	56	0	0
SMILES	Cl transport mod	Pf gamet viab	MT stabilize HCS	WT yeast gro inh	bCat nuc transl
COC(=O)c1c(NC(=O)c2ccccc2N(C)S(=O)(=O)c2ccccc2)sc2c1CCCC2	0	-	22.4	0	0
C=CCn1c(SCc2cccc(OC)c2)nnc1-c1ccncc1	-	0	-	-	-
O=C(Nc1ccc([N+](=O)[O-])cc1)Nc1ccc(OC(F)F)c(Cl)c1	0	0	0	84.1	0
CN1/C(=C/C=C(/C#N)C(N)=O)C(C)(C)c2ccccc21	-	0	20	0	-
O=C(NC(Cc1c[nH]c2ccccc12)C(=O)Nc1ccc(OC(F)(F)F)cc1)c1cccs1 (stereo unspecified)	0	0	0	88.3	0
O=C(NNC(=O)c1cccnc1SCc1cccc([N+](=O)[O-])c1)c1ccccn1	6.86	0	0	0	0
NC(=O)c1nn(-c2ccccc2)nc1NC(=O)Cn1nnc(-c2ccccc2)n1	0	0	0	0	0
